Measured values taken from the array DNA melting data of Ke et al. (doi:10.1101/2024.01.08.574731).

Tests used:
[1] = folding enthalpy; higher = less favourable; fluorescence melt of hairpins on a sequencing array, two-state fit; conditions: sodium 0.088 M
Outline: (§1)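 Melting temperature and folding enthalpy were derived from bootstrapped two-state fits. The fitted temperatures were raised by 9.35 °C to agree with UV melts, and four replicates were combined by inverse variance. The underlying data were Cy3 fluorescence images of library hairpins, with annealed Cy3 and quencher oligos, on a sequenced MiSeq flow cell in 50 mM Na-HEPES pH 8.0, 25 mM NaCl, taken in 2.5 °C steps up to 60 °C, normalised to pre-quench Cy3 and to control constructs.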

[2] = melting temperature; fluorescence melt of hairpins on a sequencing array, two-state fit, raised by 9.35 °C to match UV melts; conditions: sodium 0.088 M
Outline: as §1

Sequence | folding enthalpy [1] | Tm [2]
GCGCTCGGAAACAAGCGC (((((.(....).))))) | -46.7 kcal/mol | 55.9 °C
GCGCTCGGAAACGAGCAC (.(((((....))))).) | -10.4 kcal/mol | 51.5 °C
GCGCTCGGAAACGGGTGC ((.(.((....)).).)) | -53.1 kcal/mol | 51.6 °C
GCGCTGACGAAAGTCCGC (((..(((....)))))) | -25.1 kcal/mol | 51 °C
GCGCTGCGAAAGCCGTGC ((.(.((....)).).)) | -21.5 kcal/mol | 51.9 °C
GCGCTGCGAAAGCGGTGC ((.(.((....)).).)) | -31.8 kcal/mol | 66.7 °C
GCGCTGGGAAACTAGCGC (((((.(....).))))) | -32.4 kcal/mol | 67.1 °C
GCGCTTCGAAAGAATCGC (((.(((....))).))) | -41.3 kcal/mol | 51.8 °C
GCGCTTGGAAACAGGCGC ((((.((....)).)))) | -40.6 kcal/mol | 61.7 °C
GCGGAAACCCGC ((((....)))) | -20.9 kcal/mol | 50.2 °C
GCGGAAAGCCGC ((((....)))) | -16.3 kcal/mol | 48.5 °C
GCGGAAATCCGC ((((....)))) | -20.4 kcal/mol | 51.6 °C
GCGGAACGAAAGTTGCGC (((.(((....))).))) | -35.6 kcal/mol | 67.9 °C
GCGGAACGAAAGTTTCGC (((.(((....))).))) | -51.9 kcal/mol | 64.8 °C
GCGGAACGCCGC ((((....)))) | -9.84 kcal/mol | 58.4 °C
GCGGAAGACCGC ((((....)))) | -18.5 kcal/mol | 52.8 °C
GCGGAAGCCGC ((((...)))) | -15.7 kcal/mol | 55.8 °C
GCGGAAGTCCGC ((((....)))) | -20.9 kcal/mol | 56 °C
GCGGAATACCGC ((((....)))) | -21.9 kcal/mol | 54.2 °C
GCGGACGAAAGTCACGC ((((((....))).))) | -20.9 kcal/mol | 64.8 °C
GCGGACGAAAGTCCACGC ((((((....)))..))) | -15.2 kcal/mol | 58.9 °C
GCGGACGACCGC ((((....)))) | -24.6 kcal/mol | 53.8 °C
GCGGACGGCCGC ((((....)))) | -37.6 kcal/mol | 59.4 °C
GCGGACTCCGC ((((...)))) | -20.5 kcal/mol | 52 °C
GCGGAGATCCGC ((((....)))) | -26.2 kcal/mol | 54.2 °C

Sequence | folding enthalpy [1] | Tm [2]
GCGGAGCACCGC ((((....)))) | -11.2 kcal/mol | 61.6 °C
GCGGAGCCGAAAGGCCGC (((..(((....)))))) | -18.8 kcal/mol | 61.1 °C
GCGGAGCGAAAGCACAGC ((.(.((....)).).)) | -17.4 kcal/mol | 58 °C
GCGGAGCGAAAGCCCCGC ((((.((....)).)))) | -35.3 kcal/mol | 68.7 °C
GCGGAGCGAAAGCCGCGC (((..((....))..))) | -21.1 kcal/mol | 66.1 °C
GCGGAGCGAAAGCCTCGC (((..((....))..))) | -13.8 kcal/mol | 50.5 °C
GCGGAGCGAAAGCGCTGC ((.(.((....)).).)) | -15.2 kcal/mol | 57.1 °C
GCGGAGCGAAAGCGTCGC (((..((....))..))) | -26.6 kcal/mol | 67 °C
GCGGAGCGAAAGCTCGC (((.(((....)))))) | -17.6 kcal/mol | 67.4 °C
GCGGAGCGAAAGCTGAGC ((..(((....)))..)) | -14.6 kcal/mol | 56.5 °C
GCGGAGCGAAAGCTGGGC ((..(((....)))..)) | -7.98 kcal/mol | 43.2 °C
GCGGAGGCGAAAGCCCGC (((..(((....)))))) | -21.7 kcal/mol | 66.6 °C
GCGGAGGGAAACCCCCGC ((((.((....)).)))) | -38.9 kcal/mol | 57.6 °C
GCGGAGGGCCGC ((((....)))) | -15.4 kcal/mol | 53.9 °C
GCGGAGGTCCGC ((((....)))) | -24.4 kcal/mol | 56.4 °C
GCGGAGTCCCGC ((((....)))) | -21.1 kcal/mol | 55.7 °C
GCGGAGTTCCGC ((((....)))) | -23.4 kcal/mol | 59.6 °C
GCGGATAACCGC ((((....)))) | -19.6 kcal/mol | 53 °C
GCGGATAGCCGC ((((....)))) | -26.6 kcal/mol | 54.9 °C
GCGGATCCCCGC ((((....)))) | -23.3 kcal/mol | 56.4 °C
GCGGATCCCGC ((((...)))) | -23.4 kcal/mol | 53.6 °C
GCGGATCGAAAGATCGC (((.(((....)))))) | -25.6 kcal/mol | 58.1 °C
GCGGATCTCCGC ((((....)))) | -25.3 kcal/mol | 59.6 °C
GCGGATGGAAACGTTCGC (((.(.(....).).))) | -28.2 kcal/mol | 44.1 °C
